SMILES strings stand for the structures. Converted amounts (≈) assume the structure as drawn.

Our source for the MIC and MIC80 values is ChEMBL document CHEMBL3865797, “Design, synthesis and biological evaluation of berberine-benzimidazole hybrids as new type of potentially DNA-targeting antimicrobial agents” (Eur J Med Chem, 2016).

The test system of assay [1] is Staphylococcus aureus. Briefly: Antibacterial activity against Staphylococcus aureus ATCC 25923 measured after 24 hrs by two-fold serial dilution method. It counts as functional. The note with it: ATCC 25923, 24 h. The method, boiled down: (§1)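 MIC by two-fold serial broth microdilution in 96-well plates, following NCCLS recommendations. Chloromycin, norfloxacin and fluconazole serve as reference drugs. The MIC is read as the lowest concentration that inhibits growth, in µg/mL.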

The test system of assay [2] is Staphylococcus aureus. Briefly: Antibacterial activity against methicillin-resistant Staphylococcus aureus N315 measured after 24 hrs by two-fold serial dilution method. As to conditions: N315, 24 h. In kind it is functional. The method, boiled down: (§2)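 Two-fold serial dilution in 96-well microtest plates following NCCLS guidance (micro broth dilution). Chloromycin and norfloxacin serve as positive controls. MIC is reported in µg/mL.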

The subject of another assay is Bacillus subtilis. Briefly: Antibacterial activity against Bacillus subtilis measured after 24 hrs by two-fold serial dilution method. In kind it is functional. Summed up:
as §1

The subject of the next assay is Micrococcus luteus. The assay is described as follows: Antibacterial activity against Micrococcus luteus ATCC 4698 measured after 24 hrs by two-fold serial dilution method. It counts as functional. As to conditions: NCTC 2665, 24 h. Summed up:
as §1

A further assay has as its system Proteus vulgaris. The assay is described as follows: Antibacterial activity against Bacillus proteus ATCC 13315 measured after 24 hrs by two-fold serial dilution method. In kind it is functional. The note with it: ATCC 13315, 24 h. The method, boiled down:
as §1

In the next assay the test system is Escherichia coli. Briefly: Antibacterial activity against Escherichia coli JM109 measured after 24 hrs by two-fold serial dilution method. In kind it is functional. The note with it: JM109, 24 h. Summed up:
as §1

For the next assay, the system named is Pseudomonas aeruginosa. The assay is described as follows: Antibacterial activity against Pseudomonas aeruginosa measured after 24 hrs by two-fold serial dilution method. It counts as functional. Summed up: as §1
The next assay deals with Salmonella typhi. Briefly: Antibacterial activity against Salmonella typhi measured after 24 hrs by two-fold serial dilution method. In kind it is functional, Salmonella enterica subsp. enterica serovar Typhi. The note with it: Salmonella enterica. Summed up: as §2
The test system of a further assay is Candida albicans. Briefly: Antifungal activity against Candida albicans ATCC 76615 measured after 24 hrs by two-fold serial dilution method. It counts as functional. The note with it: ATCC 76615, 24 h. Summed up: as §1
Assay [3] is described as follows: Antifungal activity against Candida utilis measured after 24 hrs by two-fold serial dilution method. In kind it is functional. As to conditions: Cyberlindnera jadinii. Summed up: as §1
Assay [4] in a line: Antifungal activity against Saccharomyces cerevisiae measured after 24 hrs by two-fold serial dilution method. In kind it is functional. Summed up: as §1
The next assay concerns Aspergillus flavus. Briefly: Antifungal activity against Aspergillus flavus measured after 24 hrs by two-fold serial dilution method. It counts as functional. Summed up:
as §1

With `CCCCCCCCCCCCCCCCn1c(COc2c(OC)ccc3cc4[n+](cc23)CCc2cc3c(cc2-4)OCO3)nc2ccccc21.[Cl-]`, the MIC against Staphylococcus aureus [1] amounted to 256 µg/mL; in the assay on Staphylococcus aureus [2], 256 µg/mL; against Bacillus subtilis, 512 µg/mL; in the assay with Micrococcus luteus, 128 µg/mL; in the assay on Proteus vulgaris it was 512 µg/mL; with Escherichia coli, 64 µg/mL. Further, the MIC in the assay with Pseudomonas aeruginosa and in the assay on Salmonella typhi was 128 µg/mL each time. Also, the MIC80 against Candida albicans is 64 µg/mL; in assay [3], 128 µg/mL; in [4], 512 µg/mL; in the assay with Aspergillus flavus, 128 µg/mL.
On to `O=C(N[C@H](CO)[C@H](O)c1ccc([N+](=O)[O-])cc1)C(Cl)Cl` [CHLORAMPHENICOL], for which the MIC against Staphylococcus aureus [1] is 16 µg/mL (≈ 49.5 µM); against Staphylococcus aureus [2], 16 µg/mL (≈ 49.5 µM); in the assay on Bacillus subtilis it was 32 µg/mL (≈ 99 µM); in the assay with Micrococcus luteus, 8 µg/mL (≈ 24.8 µM); against Proteus vulgaris it was 32 µg/mL (≈ 99 µM); against Escherichia coli, 32 µg/mL (≈ 99 µM). The MIC against Pseudomonas aeruginosa and with Salmonella typhi was 32 µg/mL (≈ 99 µM) each time.
Turning to `CCCCCCCCn1c(COc2c(OC)ccc3cc4[n+](cc23)CCc2cc3c(cc2-4)OCO3)nc2ccccc21.[Cl-]`, the MIC with Staphylococcus aureus [1] was 8 µg/mL; in the assay with Staphylococcus aureus [2], 64 µg/mL; in the assay with Bacillus subtilis, 8 µg/mL; in the assay with Micrococcus luteus, 64 µg/mL; in the assay on Proteus vulgaris it was 512 µg/mL; in the assay on Escherichia coli, 512 µg/mL. Besides, the figures for the minimal inhibitory concentration (MIC) against Pseudomonas aeruginosa and in the assay on Salmonella typhi were 8 µg/mL and 32 µg/mL, respectively. In addition, the MIC80 amounted to 16 µg/mL in the assay on Candida albicans, 32 µg/mL in assay [3], 512 µg/mL in [4] and 256 µg/mL against Aspergillus flavus.
In the case of `COc1ccc2cc3[n+](cc2c1OCc1nc2ccccc2n1Cc1ccccc1F)CCc1cc2c(cc1-3)OCO2.[Cl-]`, the MIC in the assay with Staphylococcus aureus [1] turned out to be 2 µg/mL; against Staphylococcus aureus [2], 512 µg/mL; in the assay on Bacillus subtilis, 256 µg/mL; in the assay on Micrococcus luteus, 8 µg/mL; in the assay on Proteus vulgaris, 128 µg/mL; with Escherichia coli, 128 µg/mL. Besides, the figures for the minimum inhibitory concentration (MIC) against Pseudomonas aeruginosa and against Salmonella typhi were 512 µg/mL and 4 µg/mL, respectively. Besides, the MIC80 in the assay with Candida albicans was 512 µg/mL; in assay [3], 4 µg/mL; in [4] it was 128 µg/mL; against Aspergillus flavus, 8 µg/mL.
As to `COc1ccc2cc3[n+](cc2c1OCc1nc2ccccc2n1Cc1ccc(Cl)cc1Cl)CCc1cc2c(cc1-3)OCO2.[Cl-]`, the MIC in the assay on Staphylococcus aureus [1] turned out to be 64 µg/mL; in the assay on Staphylococcus aureus [2], 4 µg/mL; in the assay with Bacillus subtilis, 512 µg/mL; against Micrococcus luteus, 16 µg/mL; in the assay with Proteus vulgaris it was 8 µg/mL; with Escherichia coli it was 16 µg/mL. In addition, the MIC came to 32 µg/mL against Pseudomonas aeruginosa and 16 µg/mL in the assay on Salmonella typhi. Also, the MIC80 in the assay on Candida albicans was determined as 512 µg/mL; in [3], 2 µg/mL; in assay [4], 512 µg/mL; in the assay on Aspergillus flavus it was 16 µg/mL.
With `COc1ccc2cc3[n+](cc2c1OCc1nc2ccc(F)cc2[nH]1)CCc1cc2c(cc1-3)OCO2.[Cl-]`, the MIC against Staphylococcus aureus [1] is 8 µg/mL; with Staphylococcus aureus [2] it was 512 µg/mL; against Bacillus subtilis it was 256 µg/mL; in the assay with Micrococcus luteus it was 16 µg/mL; against Proteus vulgaris it was 16 µg/mL; against Escherichia coli it was 32 µg/mL. Besides, the MIC in the assay with Pseudomonas aeruginosa came out at 256 µg/mL; with Salmonella typhi, 16 µg/mL. Further, the MIC80 in the assay on Candida albicans was 512 µg/mL; in [3], 64 µg/mL; in [4], 256 µg/mL; in the assay with Aspergillus flavus it was 32 µg/mL.
Consider `COc1ccc2cc3[n+](cc2c1OCc1nc2ccccc2n1Cc1cccc(Cl)c1)CCc1cc2c(cc1-3)OCO2.[Cl-]`, for which the MIC in the assay with Staphylococcus aureus [1] was found to be 512 µg/mL; against Staphylococcus aureus [2], 512 µg/mL; against Bacillus subtilis, 512 µg/mL; against Micrococcus luteus it was 16 µg/mL; in the assay on Proteus vulgaris, 128 µg/mL; against Escherichia coli, 512 µg/mL. Moreover, the MIC in the assay on Pseudomonas aeruginosa and in the assay on Salmonella typhi was 256 µg/mL in each case. The MIC80 with Candida albicans was 512 µg/mL; in [3], 16 µg/mL; in assay [4] it was 512 µg/mL; with Aspergillus flavus, 32 µg/mL.
As for `OC(Cn1cncn1)(Cn1cncn1)c1ccc(F)cc1F` [FLUCONAZOLE], the MIC80 with Candida albicans came out at 1 µg/mL (≈ 3.27 µM); in assay [3], 8 µg/mL (≈ 26.1 µM); in assay [4] it was 16 µg/mL (≈ 52.2 µM); against Aspergillus flavus it was 256 µg/mL (≈ 836 µM).
Turning to `CCn1cc(C(=O)O)c(=O)c2cc(F)c(N3CCNCC3)cc21` [NORFLOXACIN], the MIC against Staphylococcus aureus [1] is 2 µg/mL (≈ 6.26 µM); in the assay with Staphylococcus aureus [2], 8 µg/mL (≈ 25.1 µM); in the assay with Bacillus subtilis it was 4 µg/mL (≈ 12.5 µM); in the assay on Micrococcus luteus, 2 µg/mL (≈ 6.26 µM); against Proteus vulgaris it was 8 µg/mL (≈ 25.1 µM); against Escherichia coli it was 1 µg/mL (≈ 3.13 µM). Further, the minimal inhibitory concentration (MIC) in the assay on Pseudomonas aeruginosa was 16 µg/mL (≈ 50.1 µM); in the assay on Salmonella typhi, 4 µg/mL (≈ 12.5 µM).
